{"source": "ChEMBL document CHEMBL1155459", "about": "“On-bead screening of a combinatorial fumaric acid derived peptide library yields antiplasmodial cysteine protease inhibitors with unusual peptide sequences” (J Med Chem, 2009)", "key": {"[1]": {"assay": "Inhibition of Plasmodium falciparum falcipain-2 by fluorescence enzyme assay"}, "[2]": {"target": "Rhodesain (Trypanosoma brucei rhodesiense) (UniProt Q95PM0)", "sequence (Q95PM0 1-450)": "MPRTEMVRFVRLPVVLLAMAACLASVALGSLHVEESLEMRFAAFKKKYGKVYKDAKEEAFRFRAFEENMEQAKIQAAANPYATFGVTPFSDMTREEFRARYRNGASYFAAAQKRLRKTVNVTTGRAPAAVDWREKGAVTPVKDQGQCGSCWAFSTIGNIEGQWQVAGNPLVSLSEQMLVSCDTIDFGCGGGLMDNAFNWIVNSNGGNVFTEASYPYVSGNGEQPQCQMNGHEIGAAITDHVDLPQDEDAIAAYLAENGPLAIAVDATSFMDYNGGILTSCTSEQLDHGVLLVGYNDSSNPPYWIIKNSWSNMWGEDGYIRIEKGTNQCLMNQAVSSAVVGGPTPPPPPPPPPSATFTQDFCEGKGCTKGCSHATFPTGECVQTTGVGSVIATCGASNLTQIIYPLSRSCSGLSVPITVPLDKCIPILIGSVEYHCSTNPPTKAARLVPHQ", "assay": "Inhibition of Trypanosoma brucei rhodesiense recombinant rhodesain at 200 uM"}, "[3]": {"assay": "Inhibition of Plasmodium falciparum falcipain-2 after 12 hrs by fluorescence spectroscopy-based on-bead assay", "set-up": "concentration or dose not given beside the values", "conditions": "concentration not given here; call rule not given here", "procedure,_shortened": "(§1)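 Library members on resin (PEGA, theoretical loading 0.40 mmol/g; added as DMSO suspension, 0.64 mM final inhibitor) preincubated with enzyme 12 h, then Cbz-Phe-Arg-AMC 40 μM added; AMC release followed by fluorescence (ex 380/em 460 nm). Kinetics compared with inhibitor-free amino-PEGA resin.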"}, "[4]": {"system": "Plasmodium falciparum", "assay": "Inhibition of Plasmodium falciparum recombinant falcipain-2 expressed in Escherichia coli at 100 uM after 20 min by spectrofluorometry", "procedure,_shortened": "(§2)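 Single-point screen at 100 μM inhibitor (final). Recombinant enzyme in 50 mM acetate pH 5.5, 5 mM EDTA, 200 mM NaCl, 5 mM DTT, 10% DMSO final; Cbz-Phe-Arg-AMC 40 μM (or Cbz-Leu-Arg-AMC 25 μM) hydrolysis followed by fluorescence (ex 380/em 460 nm). % inhibition = 100(1 − vi/vc) from progress-curve slopes vs DMSO control; at least two independent assays.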"}, "[5]": {"assay": "Inhibition of Plasmodium falciparum recombinant falcipain-2 expressed in Escherichia coli after 20 min using Cbz-Phe-Arg-AMC as substrate by spectrofluorometry", "conditions": "in the assay text read “over 5-10 min” for “after 20 min”", "procedure,_shortened": "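Continuous assay without preincubation. Recombinant falcipain-2 in 50 mM acetate pH 5.5, 5 mM EDTA, 200 mM NaCl, 5 mM DTT, 10% DMSO final; Cbz-Phe-Arg-AMC (40 μM, Km 21.5 μM) or Cbz-Leu-Arg-AMC (25 μM, Km 8.4 μM). Fluorescence monitored 5-10 min at 0.1-80 μM inhibitor. Ki from Dixon plot, corrected to zero substrate; at least two independent assays.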"}, "[6]": {"system": "Plasmodium falciparum", "assay": "Antiplasmodial activity against Plasmodium falciparum FCBR by fluorometric method", "assay_type": "functional, organism-based, FCBR/Columbia", "conditions": "Plasmodium falciparum, FCBR/Columbia; read-out: IC50"}, "[7]": {"target": "Rhodesain (Trypanosoma brucei rhodesiense) (UniProt Q95PM0)", "assay": "Inhibition of Trypanosoma brucei rhodesiense rhodesain after 12 hrs by fluorescence spectroscopy-based on-bead assay", "set-up": "concentration or dose not given beside the values", "conditions": "concentration not given here", "procedure,_shortened": "as §1"}, "[8]": {"target": "Rhodesain (Trypanosoma brucei rhodesiense) (UniProt Q95PM0)", "assay": "Inhibition of Trypanosoma brucei rhodesiense recombinant rhodesain at 100 uM", "procedure,_shortened": "as §2"}, "[9]": {"target": "Rhodesain (Trypanosoma brucei rhodesiense, UniProt Q95PM0)", "sequence (Q95PM0 whole entry)": "as the sequence (Q95PM0 1-450) above", "assay": "Inhibition of Trypanosoma brucei rhodesiense recombinant rhodesain"}, "[10]": {"system": "Trypanosoma brucei brucei", "assay": "Antitrypanosomal activity against Trypanosoma brucei brucei", "assay_type": "functional, organism-based"}, "[11]": {"target": "T1, Cathepsin B (Homo sapiens, UniProt P07858)", "assay": "Inhibition of human liver cathepsin B at 100 uM"}, "[12]": {"target": "T1, Cathepsin B", "assay": "Inhibition of human liver cathepsin B", "procedure,_shortened": "(§3)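 Cathepsin L (bovine spleen) or B (human liver) hydrolysis of Cbz-Phe-Arg-AMC (40 μM) followed by fluorescence for 5-10 min without preincubation at 0.1-80 μM inhibitor, 10% DMSO final.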"}, "[13]": {"target": "Procathepsin L (Bos taurus, UniProt P25975)", "sequence (P25975 whole entry)": "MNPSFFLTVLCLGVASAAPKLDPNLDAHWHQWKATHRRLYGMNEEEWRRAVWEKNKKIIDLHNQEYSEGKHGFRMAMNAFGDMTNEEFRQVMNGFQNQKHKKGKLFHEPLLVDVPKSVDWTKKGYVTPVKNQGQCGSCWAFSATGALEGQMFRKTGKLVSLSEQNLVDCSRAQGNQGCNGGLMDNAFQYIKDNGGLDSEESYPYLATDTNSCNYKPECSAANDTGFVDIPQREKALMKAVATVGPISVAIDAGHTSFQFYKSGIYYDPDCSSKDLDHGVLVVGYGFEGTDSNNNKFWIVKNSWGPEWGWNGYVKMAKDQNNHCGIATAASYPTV", "assay": "Inhibition of bovine spleen cathepsin L", "procedure,_shortened": "as §3"}, "[14]": {"target": "T1, Cathepsin B", "assay": "Inhibition of human liver cathepsin B at 200 uM measured before dialysis", "procedure,_shortened": "(§4)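 Human liver cathepsin B activity measured with 200 μM inhibitor before and after 3 h of continuous dialysis against assay buffer, to test reversibility.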"}, "[15]": {"target": "T1, Cathepsin B", "assay": "Inhibition of human liver cathepsin B at 200 uM measured after dialysis", "procedure,_shortened": "as §4"}, "[16]": {"assay": "Inhibition of Plasmodium falciparum recombinant falcipain-2 expressed in Escherichia coli […] using Cbz-Leu-Arg-AMC as substrate by spectrofluorometry"}}, "note": "Peptide text beside a SMILES is read from it.", "data": [{"compound": "CC(C)C[C@H](NC(=O)[C@H]1O[C@@H]1C(=O)O)C(=O)NCCCCN=C(N)N", "note": "[E-64]", "values": [{"measurement": "Ki", "setting": "[1]", "value": 0.29, "unit": "µM"}]}, {"compound": "N=C(N)c1ccc(OCCCCCOc2ccc(C(=N)N)cc2)cc1", "values": [{"measurement": "inhibition", "setting": "[2]", "value": 28, "unit": "%"}]}, {"compound": "CC(C)[C@H](NC(=O)[C@@H](NC(=O)[C@@H](NC(=O)[C@H](CC(N)=O)NC(=O)/C=C/C(=O)NCC(=O)NCC(=O)N[C@@H](Cc1ccccc1)C(=O)O)C1CCCCC1)C(C)C)C(N)=O", "note": "(HELM PEPTIDE1{[O=C(/C=C/C(=O)[*:2])NCC(=O)NCC(=O)N[C@@H](Cc1ccccc1)C(=O)O].N.[O=C([C@@H](N[*:1])C1CCCCC1)[*:2]].V.V.[am]}$$$$V2.0)", "values": [{"measurement": "inhibition", "setting": "[3]", "value": 61, "unit": "%"}, {"measurement": "inhibition", "setting": "[4]", "value": 90, "unit": "%"}, {"measurement": "Ki", "setting": "[5]", "value": 5.2, "unit": "µM"}, {"measurement": "IC50", "setting": "[6]", "value": 32, "unit": "µM"}, {"measurement": "inhibition", "setting": "[7]", "value": 46, "unit": "%"}, {"measurement": "inhibition", "setting": "[8]", "value": 96, "unit": "%"}, {"measurement": "Ki", "setting": "[9]", "value": 0.08, "unit": "µM"}, {"measurement": "IC50", "setting": "[10]", "value": "Not Active"}, {"measurement": "inhibition", "setting": "[11]", "value": 100, "unit": "%"}, {"measurement": "Ki", "setting": "[12]", "value": 1.4, "unit": "µM"}, {"measurement": "Ki", "setting": "[13]", "value": 37.5, "unit": "µM"}, {"measurement": "inhibition", "setting": "[14]", "value": 74, "unit": "%"}, {"measurement": "inhibition", "setting": "[15]", "value": 73, "unit": "%"}]}, {"compound": "CC(C)C[C@H](NC(=O)[C@H](C)NC(=O)/C=C/C(=O)N[C@@H](C)C(=O)NCC(=O)N[C@@H](Cc1ccccc1)C(=O)O)C(=O)N[C@@H](CC(C)C)C(=O)N[C@H](C(N)=O)C(C)C", "note": "(HELM PEPTIDE1{[C[C@H](NC(=O)/C=C/C(=O)[*:2])C(=O)NCC(=O)N[C@@H](Cc1ccccc1)C(=O)O].A.L.L.V.[am]}$$$$V2.0)", "values": [{"measurement": "inhibition", "setting": "[3]", "value": 58, "unit": "%"}, {"measurement": "inhibition", "setting": "[4]", "value": 86, "unit": "%"}, {"measurement": "Ki", "setting": "[16]", "value": 9.5, "unit": "µM"}, {"measurement": "inhibition", "setting": "[7]", "value": 67, "unit": "%"}, {"measurement": "inhibition", "setting": "[8]", "value": 96, "unit": "%"}, {"measurement": "Ki", "setting": "[9]", "value": 1.3, "unit": "µM"}, {"measurement": "inhibition", "setting": "[11]", "value": 45, "unit": "%"}, {"measurement": "Ki", "setting": "[13]", "value": 33.6, "unit": "µM"}]}]}
